Measurements: PubChem BioAssay
Calls of active or inactive are those of the source.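 How the source made its calls, unless noted: active means potentiation averaged over duplicate wells exceeding buffer-only control mean by more than 3 SD; inactive means the rest.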

Tested on: not listed separately
Assay: thallium flux activation in parental CHO cells, counter-screen for KCNQ1 potentiator project (AID 493006;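 active means duplicate-averaged activation above buffer control mean plus 5 SD of those controls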)
Conditions: parental CHO-K1 cells, FluxOR thallium flux, at 10 µM; hits give high values
Summary of the method: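 Assay system: Untransfected host CHO-K1 cells with FluxOR thallium dye | Probe or stimulus: Potassium/thallium depolarization pulse | Schedule: Overnight 37 °C plating, 90 min RT dye, 20 min compound | Detection: Kinetic thallium-flux fluorescence | Read-out: Max-minus-min fluorescence over baseline, percent of buffer-to-R-L3 span | Benchmarks: Low control buffer, high control R-L3 activator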

SMILES	outcome	activation
CC1(C)CC(=O)C2=C(C1)c1c(ccc3ccccc13)NC2c1cc([N+](=O)[O-])cc([N+](=O)[O-])c1O (stereo not drawn)	inactive	
OCCN1CCN(CCCN2c3ccccc3Sc3ccc(Cl)cc32)CC1	inactive	
Oc1c(Br)cc(Br)cc1C=Nc1ccc2c(c1)OCO2		172% (active)
COc1ccc(N2CCN(CC(=O)Nc3nc(C)cs3)CC2)cc1	inactive	
CC(=O)c1c(C)[nH]c(C(=O)Nc2cccc(C(F)(F)F)c2)c1C	inactive	
COc1ccc(C)cc1NC(=O)C1C2C=CC(C2)C1C(=O)O (stereo not drawn)	inactive	
CCN(c1ccc(NS(=O)(=O)c2cc(Cl)ccc2Cl)cc1)C(C)C	inactive	
C/C(Cl)=C\Cn1c(O)c(N=NC(N)=S)c2cc(Br)ccc21	inactive	
Cc1cccc(CNC(=O)C2CCCN(c3nn4c(=O)cc(C)nc4s3)C2)c1 (stereo not drawn)	inactive	
CC1CCc2sc3nc(N4CCN(CCO)CC4)n4ncnc4c3c2C1 (stereo not drawn)		510% (active)
O=C(c1ccc(Cl)cc1)c1c[nH]c(C(=O)C(Cl)(Cl)Cl)c1	inactive	
Cc1ccc2oc(C(=O)N3CCN(c4cccc(C)n4)CC3)c(C)c2c1	inactive	
CCC(=O)NNc1nc2c(Cl)cccc2s1	inactive	
Cc1ccc(C(=O)N2CCNC(=O)C2CC(=O)Nc2ccc(F)cc2)cc1C (stereo not drawn)	inactive	
CC(C)C1=NN(C(=O)c2ccccc2)C(O)(C(C)(C)C)C1 (stereo not drawn)	inactive	
CCOC(=O)c1sc(C)nc1C1CCN(C(=O)OCC)CC1	inactive	
Cc1cc(Cl)c(S(=O)(=O)Nc2ccc3c(c2)OCO3)cc1OCC(N)=O	inactive	
C=CCN(CC=C)C(=S)NC(=O)c1ccc(OC)c(Br)c1		506% (active)
COc1cc(CN(C)CC2CCCN(CCc3cccc(C(F)(F)F)c3)C2)ccc1O (stereo not drawn)	inactive	
Cc1cc(C(=O)N2CCCC(N3CCN(c4cccc(Cl)c4)CC3)C2)n(C)n1 (stereo not drawn)	inactive	

SMILES	outcome	activation
CCOC(=O)c1sc(NC(=O)c2ccc(OC(C)=O)cc2)nc1C	inactive	
COc1ccc(C2c3ccc4ccccc4c3Oc3ncn(CCCO)c(=N)c32)cc1 (stereo not drawn)	inactive	
Cc1ccc(C(=O)Nc2nc3ccccc3c(=O)s2)cc1		186% (active)
CC(=O)N1N=C(c2ccccc2OC(=O)/C=C/c2ccccc2)CC1c1ccccc1 (stereo not drawn)	inactive	
N=c1sccn1CC(=O)N1N=C(c2ccc(Cl)cc2)CC1c1ccco1 (stereo not drawn)	inactive	
CCC(C)NC(=O)c1cc(Cl)c(NC(=O)C2=C(C)OCCS2)cc1OC (stereo not drawn)	inactive	
CCC1CCCCN1C(=S)NC(=O)c1cccc([N+](=O)[O-])c1 (stereo not drawn)		232% (active)
COc1ccc(-c2nc(=S)c3ccc4ccccc4c3[nH]2)cc1		207% (active)
N=c1sccn1CC(=O)Nc1cc(Cl)ccc1Oc1ccccc1	inactive	
Cc1cc(Cl)n2nc(C)c(-c3ccc(Cl)cc3)c2n1		216% (active)
CC(=O)N(C)c1ccc(NC(=O)Cc2cccc3ccccc23)cc1	inactive	
CC(Oc1ccc(Br)cc1)c1nc2c3ccccc3nc(=S)n2[nH]1 (stereo not drawn)		227% (active)
CCCCCCCCCCCC(=O)NC(Cc1ccc(OC)c([N+](=O)[O-])c1)C(=O)O (stereo not drawn)		372% (active)
Cc1nnc(C)n1/N=C/c1cc(Br)cc(Br)c1O		145% (active)
Cc1cccc(NC(=S)NC(=O)c2cc(-c3ccccc3)nc3ccccc23)c1	inactive	
C=CCn1c(SCN2C(=O)c3ccccc3C2=O)nc2ccc(Cl)cc2c1=O		152% (active)
O=C(N/N=C/c1ccccn1)c1cc(-c2ccc(Br)cc2)nc2ccccc12		142% (active)
CCN(CC)CCn1c(OC)cc(=O)[nH]c1=O	inactive	
CC(C)(C)c1cc(C(=O)NNC(=O)c2ccc(C(F)(F)F)cc2)no1	inactive	

Molecular target: Potassium voltage-gated channel subfamily KQT member 1 (Homo sapiens) (UniProt P51787)
Sequence (P51787 whole entry, looked up): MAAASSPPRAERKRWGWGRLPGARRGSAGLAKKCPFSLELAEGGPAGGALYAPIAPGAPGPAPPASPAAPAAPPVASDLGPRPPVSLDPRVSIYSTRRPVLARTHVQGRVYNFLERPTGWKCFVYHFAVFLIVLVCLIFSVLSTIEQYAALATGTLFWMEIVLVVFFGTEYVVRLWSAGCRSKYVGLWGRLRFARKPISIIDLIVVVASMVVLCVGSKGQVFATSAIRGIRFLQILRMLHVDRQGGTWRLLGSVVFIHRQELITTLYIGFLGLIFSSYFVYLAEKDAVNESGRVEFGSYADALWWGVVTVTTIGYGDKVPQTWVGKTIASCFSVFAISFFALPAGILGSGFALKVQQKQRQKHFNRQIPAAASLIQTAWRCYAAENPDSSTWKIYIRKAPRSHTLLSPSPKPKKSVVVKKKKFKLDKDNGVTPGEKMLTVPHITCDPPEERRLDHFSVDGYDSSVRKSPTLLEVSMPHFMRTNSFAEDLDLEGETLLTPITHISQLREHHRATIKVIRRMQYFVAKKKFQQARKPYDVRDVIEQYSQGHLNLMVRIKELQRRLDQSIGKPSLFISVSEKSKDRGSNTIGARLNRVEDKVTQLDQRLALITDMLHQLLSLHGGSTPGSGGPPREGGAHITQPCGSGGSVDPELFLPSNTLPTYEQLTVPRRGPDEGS
Assay: KCNQ1 potassium channel potentiators, confirmation, FluxOR thallium flux, CHO cells, duplicates (AID 493007);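 on outcome: cells depolarized by a potassium plus thallium sulfate stimulus after compound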
Conditions: KCNQ1 cell line, FluxOR thallium flux fluorescence, at 10 µM; hits give high values, % of reference activator effect, buffer zero
Summary of the method: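 Material: KCNQ1-expressing CHO cell line; Incubation: FluxOR dye loading 90 min, compound exposure 20 min, room temperature; Detection: FluxOR Tl+ flux fluorescence, 10 s baseline plus 110 s recording; Read-out: percent activation between buffer and R-L3 responses; Control set: buffer-only wells as 0% and R-L3 activator as 100%; Replication: duplicate wells per compound.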

SMILES	outcome	potentiation
CC1(C)CC(=O)C2=C(C1)c1c(ccc3ccccc13)NC2c1cc([N+](=O)[O-])cc([N+](=O)[O-])c1O (stereo not drawn)	inactive	
OCCN1CCN(CCCN2c3ccccc3Sc3ccc(Cl)cc32)CC1	inactive	
Oc1c(Br)cc(Br)cc1C=Nc1ccc2c(c1)OCO2	inactive	
COc1ccc(N2CCN(CC(=O)Nc3nc(C)cs3)CC2)cc1	inactive	
CC(=O)c1c(C)[nH]c(C(=O)Nc2cccc(C(F)(F)F)c2)c1C	inactive	
COc1ccc(C)cc1NC(=O)C1C2C=CC(C2)C1C(=O)O (stereo not drawn)	inactive	
CCN(c1ccc(NS(=O)(=O)c2cc(Cl)ccc2Cl)cc1)C(C)C	inactive	
C/C(Cl)=C\Cn1c(O)c(N=NC(N)=S)c2cc(Br)ccc21		70.5% (active)
Cc1cccc(CNC(=O)C2CCCN(c3nn4c(=O)cc(C)nc4s3)C2)c1 (stereo not drawn)	inactive	
CC1CCc2sc3nc(N4CCN(CCO)CC4)n4ncnc4c3c2C1 (stereo not drawn)		200% (active)
O=C(c1ccc(Cl)cc1)c1c[nH]c(C(=O)C(Cl)(Cl)Cl)c1	inactive	
Cc1ccc2oc(C(=O)N3CCN(c4cccc(C)n4)CC3)c(C)c2c1	inactive	
CCC(=O)NNc1nc2c(Cl)cccc2s1	inactive	
Cc1ccc(C(=O)N2CCNC(=O)C2CC(=O)Nc2ccc(F)cc2)cc1C (stereo not drawn)		37.5% (active)
CC(C)C1=NN(C(=O)c2ccccc2)C(O)(C(C)(C)C)C1 (stereo not drawn)	inactive	
CCOC(=O)c1sc(C)nc1C1CCN(C(=O)OCC)CC1	inactive	
Cc1cc(Cl)c(S(=O)(=O)Nc2ccc3c(c2)OCO3)cc1OCC(N)=O	inactive	
C=CCN(CC=C)C(=S)NC(=O)c1ccc(OC)c(Br)c1		199% (active)
COc1cc(CN(C)CC2CCCN(CCc3cccc(C(F)(F)F)c3)C2)ccc1O (stereo not drawn)		43% (active)
Cc1cc(C(=O)N2CCCC(N3CCN(c4cccc(Cl)c4)CC3)C2)n(C)n1 (stereo not drawn)	inactive	

SMILES	outcome	potentiation
CCOC(=O)c1sc(NC(=O)c2ccc(OC(C)=O)cc2)nc1C	inactive	
COc1ccc(C2c3ccc4ccccc4c3Oc3ncn(CCCO)c(=N)c32)cc1 (stereo not drawn)	inactive	
Cc1ccc(C(=O)Nc2nc3ccccc3c(=O)s2)cc1		35.5% (active)
CC(=O)N1N=C(c2ccccc2OC(=O)/C=C/c2ccccc2)CC1c1ccccc1 (stereo not drawn)	inactive	
N=c1sccn1CC(=O)N1N=C(c2ccc(Cl)cc2)CC1c1ccco1 (stereo not drawn)	inactive	
CCC(C)NC(=O)c1cc(Cl)c(NC(=O)C2=C(C)OCCS2)cc1OC (stereo not drawn)	inactive	
CCC1CCCCN1C(=S)NC(=O)c1cccc([N+](=O)[O-])c1 (stereo not drawn)		57% (active)
COc1ccc(-c2nc(=S)c3ccc4ccccc4c3[nH]2)cc1		83.5% (active)
N=c1sccn1CC(=O)Nc1cc(Cl)ccc1Oc1ccccc1	inactive	
Cc1cc(Cl)n2nc(C)c(-c3ccc(Cl)cc3)c2n1		256% (active)
CC(=O)N(C)c1ccc(NC(=O)Cc2cccc3ccccc23)cc1	inactive	
CC(Oc1ccc(Br)cc1)c1nc2c3ccccc3nc(=S)n2[nH]1 (stereo not drawn)		45.5% (active)
CCCCCCCCCCCC(=O)NC(Cc1ccc(OC)c([N+](=O)[O-])c1)C(=O)O (stereo not drawn)		116% (active)
Cc1nnc(C)n1/N=C/c1cc(Br)cc(Br)c1O	inactive	
Cc1cccc(NC(=S)NC(=O)c2cc(-c3ccccc3)nc3ccccc23)c1		32% (active)
C=CCn1c(SCN2C(=O)c3ccccc3C2=O)nc2ccc(Cl)cc2c1=O	inactive	
O=C(N/N=C/c1ccccn1)c1cc(-c2ccc(Br)cc2)nc2ccccc12		51.5% (active)
CCN(CC)CCn1c(OC)cc(=O)[nH]c1=O	inactive	
CC(C)(C)c1cc(C(=O)NNC(=O)c2ccc(C(F)(F)F)cc2)no1		32% (active)
